Structures are written as SMILES. About 220 (0.067%) of roughly 330,000 compounds were called active.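 Rule for the calls: active = response, share of CD8 T cells binding vesicles, and their 90th percentile fluorescence all below set limits (cut at about 80% in these data, passing the limit was not always enough); inactive = the rest, inconclusive results apart.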 Many of the other results were omitted from the sample, so actives are more common in it than they were.

The nature of this assay: modulators of CD8 T cell-vesicle binding, primary screen, mouse 2C CD8+ T cells, flow cytometry (AID 2052).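 For double positive events: binding gate set so that unloaded-vesicle control wells show 10% double positive cells.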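 For response (vesicle binding): values below 100% mean blocked vesicle binding to the CD8+ T cells.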 As to conditions: 2C CD8+ T cell-vesicle binding, at 7 µM, stronger effect = lower value; double positive events: measured here: CD8+ vesicle-bound cell fraction. In outline: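 Also added: QL9-peptide-loaded Drosophila micro-vesicles bearing Ld, ICAM-1 and B7-1; Test system: purified 2C TCR transgenic mouse naive CD8+ T cells; Measured by: cytometric PE anti-B7-1 and Alexa647 anti-CD8 signals after 1% paraformaldehyde fixation; Timing: binding step 1.5 h, 37 °C, antibody labelling 20 min, ice.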
In the case of `Cc1ccc(OCC(=O)Nc2ccc(C(=O)O)cc2NC(=O)COc2ccc(C)c(C)c2)cc1C`, the double positive events was determined as 35.6% and the response (vesicle binding) is 196% (inactive).

On to `Cc1ccccc1NC(=O)Nc1ccccc1N1CCCCC1`, for which the double positive events came to 27.3% and the response (vesicle binding) is 308% (inactive).

For `O=C1CC(Sc2ncn[nH]2)C(=O)N1c1ccccc1` (configuration not stated), the double positive events worked out at 46.5% and the response (vesicle binding) is 391% (inactive).

As for `CCn1c2c(c3ccc(OC)cc31)CCCC2=O`, the double positive events was 43.3% and the response (vesicle binding) was 241% (inactive).

`CS(=O)(=O)N1CCc2cc(C(=O)Nc3ccccc3Br)ccc21`: the double positive events was determined as 35.6% and the response (vesicle binding) was 198% (inactive).

For `COc1cccc(C(=O)NNC(=O)/C=C/c2ccccc2)c1`, the double positive events worked out at 61.7% and the response (vesicle binding) was 433% (inactive).

Consider `COc1ccc(C(=O)NCc2ccc(C)cc2)cc1S(=O)(=O)N1CCCC1`, for which the double positive events is 47.1% and the response (vesicle binding) is 276% (inactive).

With `CN1C(=O)/C(=C/C=C2\SCCN2C)OC1=S`, the double positive events came to 25.3% and the response (vesicle binding) is 177% (inactive).

For the compound `Cc1c(Br)c([N+](=O)[O-])nn1CC(=O)N1CCN(Cc2ccccc2)CC1`, the double positive events is 63% and the response (vesicle binding) is 210% (inactive).

For the compound `CN(C)C(CNC(=O)c1ccc(OCc2cn3ccccc3n2)cc1)c1ccco1` (configuration not stated), the double positive events stood at 23.9% and the response (vesicle binding) is 416% (inactive).

For the compound `COc1cccc(NC(=O)COc2cc(C)cc3oc(=O)cc(C)c23)c1`, the double positive events came out at 34.7% and the response (vesicle binding) was 510% (inactive).

With `CN(CC(=O)NCCc1ccc(S(N)(=O)=O)cc1)CC(=O)Nc1ccc(Cl)cc1`, the double positive events amounted to 39.4% and the response (vesicle binding) was 1090% (inactive).

Turning to `CC(=O)Nc1ccc(S(=O)(=O)Oc2ccc(Br)cc2C(=S)N2CCOCC2)cc1`, the double positive events turned out to be 35.8% and the response (vesicle binding) was 429% (inactive).

With `CCCCCC1CCC(c2nnc(SCC(C)=O)o2)CC1` (configuration not stated), the double positive events is 19.4% and the response (vesicle binding) is 214% (inactive).

Consider `O=C(O)c1[nH]c2ccccc2c1C(c1cccc(O)c1)c1c(C(=O)O)[nH]c2ccccc12`, for which the double positive events came out at 36.2% and the response (vesicle binding) was 361% (inactive).

Turning to `COc1ccccc1C(=O)NC(CCSC)C(=O)NNC(=O)c1csc(N2CCOCC2)n1` (configuration not stated), the double positive events was 27.1% and the response (vesicle binding) was 242% (inactive).

For the compound `COc1ccccc1CNC(=O)c1ccc(N(C)S(=O)(=O)c2ccc(C)cc2)cc1`, the double positive events amounted to 2% and the response (vesicle binding) was 94% (inactive).

Turning to `Brc1c(CSc2nncc3ccccc23)nc2ccccn12`, the double positive events amounted to 26.2% and the response (vesicle binding) was 103% (inactive).

Regarding `COC(=O)[C@@H]1CC(O)CN1C(=O)C12CC3CC(CC(C3)C1)C2` (some centres not stated), the double positive events was 52.2% and the response (vesicle binding) was 228% (inactive).

In the case of `CCOc1ccc(CCNC(=O)COC(=O)C2CCN(c3ccc(C(F)(F)F)cn3)CC2)cc1OCC`, the double positive events was found to be 38.6% and the response (vesicle binding) is 818% (inactive).

For `Cc1cc(C)c(NC(=O)CSc2nc3ccncc3[nH]2)c(C)c1`, the double positive events was 24.7% and the response (vesicle binding) was 968% (inactive).

Regarding `Cc1ccc(S(=O)(=O)NCCC(=O)NC2CCN(Cc3ccccc3)CC2)cc1`, the double positive events is 42.6% and the response (vesicle binding) was 256% (inactive).

`O=C(NC1CCCC1)C(c1c(F)cccc1Cl)N(C(=O)c1csnn1)C1CC1` (configuration not stated): the double positive events was found to be 17.4% and the response (vesicle binding) was 421% (inactive).

As to `CCc1ccc(NC(=O)C(=O)N/N=C(\C)CC(=O)NCCOC)cc1`, the double positive events is 23.6% and the response (vesicle binding) was 154% (inactive).

`Cc1nc([N+](=O)[O-])c(NCCCO)n1Cc1ccccc1`: the double positive events turned out to be 19.6% and the response (vesicle binding) is 72.9% (inactive).

In the case of `Cc1c(OC(C)C(=O)NCC2CCC(C(=O)O)CC2)ccc2c1oc(=O)c1ccccc12` (configuration not stated), the double positive events was 55.9% and the response (vesicle binding) was 184% (inactive).

For the compound `Cc1cc(C(=O)N2CCN(c3ccccn3)CC2)c(C)o1`, the double positive events is 21% and the response (vesicle binding) was 214% (inactive).

As to `COc1ccc(CN(C)C(=S)Nc2ccc(Cl)cc2Cl)cc1`, the double positive events stood at 9.4% and the response (vesicle binding) is 367% (inactive).

With `CC(C)N1CCC(NC(=O)Nc2ccccc2)CC1`, the double positive events amounted to 60.7% and the response (vesicle binding) is 257% (inactive).

`CN(c1ccccc1)S(=O)(=O)c1cccc(NC(=O)Cc2ccc(Cl)cc2)c1`: the double positive events stood at 40.2% and the response (vesicle binding) is 419% (inactive).

For the compound `COc1ccc(CCNC(=O)CN(c2ccccc2)S(C)(=O)=O)cc1OC`, the double positive events worked out at 42.8% and the response (vesicle binding) is 345% (inactive).

Regarding `CCCc1c(C(=O)Nc2ccc(F)cc2)cnn1-c1ccccc1`, the double positive events stood at 19.3% and the response (vesicle binding) is 479% (inactive).

Consider `Cn1ccc(=NC=C(C#N)C#N)c2ccccc21`, for which the double positive events amounted to 46.1% and the response (vesicle binding) was 136% (inactive).

On to `CC(C)(C)c1cc(P(=O)(c2ccccc2)c2ccccc2)ccc1O`, for which the double positive events was 28.1% and the response (vesicle binding) was 82.3% (inactive).

For `C/C=C/c1ccc(OCC(=O)NNC(=O)CN(C)S(=O)(=O)c2ccc(C)cc2)c(OC)c1`, the double positive events was 47.4% and the response (vesicle binding) was 180% (inactive).

For `COc1ccc(C2c3[nH]c4ccccc4c3C[C@H]3C(=O)N(CC(C)C)CC(=O)N23)c(OC)c1` (some centres not stated), the double positive events is 23.9% and the response (vesicle binding) is 1350% (inactive).

Take `CCCC(CCC(=O)OC)(C(=O)OCC)c1csc(N)n1` (configuration not stated): the double positive events worked out at 19.7% and the response (vesicle binding) is 485% (inactive).

Turning to `Cc1nn(CCOc2ccc(Br)cc2)c(C)c1[N+](=O)[O-]`, the double positive events is 61.8% and the response (vesicle binding) was 447% (inactive).

For `COC/C=C/C1=CC2=CC(=O)C(C)(OC(=O)CCC(=O)OC)C(=O)C2=CO1` (configuration not stated), the double positive events amounted to 30.4% and the response (vesicle binding) is 292% (inactive).

Regarding `CCOC(=O)c1ccccc1NC(=S)N1CCC(C(N)=O)CC1`, the double positive events stood at 33.7% and the response (vesicle binding) was 285% (inactive).

Turning to `Cc1ccc(C(=O)Nc2ccc(C)c(S(=O)(=O)N(C)C)c2)s1`, the double positive events was 45.5% and the response (vesicle binding) is 218% (inactive).
